Laboratory results: ChEMBL document CHEMBL1221305, “Synthesis and evaluation of oryzalin analogs against Toxoplasma gondii” (Bioorg Med Chem Lett, 2010)
The source made the active and inactive calls. No cut-off for these calls is given here.

What was measured:
[1] = tested on: Toxoplasma gondii; assay: Antimicrobial activity against Toxoplasma gondii infected in HFF after 8 days by plaque assay; assay type: functional, organism-based; details: 192 h
[2] = tested on: Toxoplasma gondii; assay: Antimicrobial activity against Toxoplasma gondii RH infected in HFF assessed as inhibition of parasite replication at 10 to 25 uM after 28 hrs by immunofluorescence assay; assay type: functional, organism-based
Outline: (§1)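 Human fibroblast (HFF) cultures infected with intracellular T. gondii were exposed to compound in DMSO, with DMSO-only controls. They were fixed 28 h after infection for immunofluorescence. Parasite subpellicular microtubules were stained green, with host microtubules or parasite surface antigen P30/SAG1 in red and DNA in blue. Matched phase-contrast images were taken, and parasites per vacuole were scored.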

[3] = tested on: Toxoplasma gondii; assay: Antimicrobial activity against Toxoplasma gondii RH infected in HFF assessed as inhibition of parasite growth at 10 to 25 uM after 28 hrs by immunofluorescence assay; assay type: functional, organism-based; outline: as §1
[4] = tested on: Toxoplasma gondii RH; assay: Inhibition of tubulin in Toxoplasma gondii RH infected in HFF assessed as microtubules disruption at 10 to 25 uM after 28 hrs by immunofluorescence assay; outline: as §1
[5] = tested on: HFF; assay: Cytotoxicity against HFF assessed as cell vacuolation at 30 uM after 17 hrs by MTS assay; assay type: cell-based; details: human
[6] = tested on: Toxoplasma gondii; assay: Antimicrobial activity against Toxoplasma gondii RH infected in HFF assessed as inhibition of parasite replication at 0.5 uM after 28 hrs by immunofluorescence assay; assay type: functional, organism-based
[7] = tested on: Toxoplasma gondii RH; assay: Inhibition of tubulin in Toxoplasma gondii RH infected in HFF assessed as microtubules disruption at 0.5 uM after 28 hrs by immunofluorescence assay
Outline: (§2)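 Human foreskin fibroblast (HFF) cultures infected with intracellular Toxoplasma were treated for 28 h with 0.5 µM compound in DMSO, with DMSO vehicle as control. Read-out was immunofluorescence: host cell microtubules in red, parasite subpellicular microtubules/tubulin in green, and host and parasite DNA in blue. Microtubules were scored as filamentous linear arrays or as diffuse staining, with matched phase-contrast images.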

[8] = molecular target: Tubulin (Homo sapiens) (UniProt P68371+Q9H4B7+P0DPH7+P68366+Q13509+Q71U36+P04350+Q3ZCM7+P07437+P68363+Q9BQE3+Q6PEY2+Q13885+Q9BVA1+Q9BUF5); assay: Inhibition of tubulin in HFF assessed as microtubules disruption at 0.5 uM after 28 hrs by immunofluorescence assay; outline: as §2
[9] = tested on: HFF; assay: Cytotoxicity against HFF assessed as reduction of cell viability at 0.5 uM after 17 hrs by MTS assay; assay type: cell-based; details: human
Outline: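 Host HFF cells were treated for 17 h with compound at 0.5 µM or 30 µM. Viable cells were quantified by tetrazolium dye (MTS, CellTiter reagent) assay.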

[10] = tested on: HFF; assay: Cytotoxicity against HFF assessed as assessed as reduction of cell viability at 30 uM after 17 hrs by MTS assay; assay type: cell-based; details: human

SMILES: CCN(CC)c1c([N+](=O)[O-])cc(C(F)(F)F)c(N)c1[N+](=O)[O-] [DINITRAMINE]
- IC50 [1]: 0.07 µM

SMILES: NS(=O)(=O)c1cc([N+](=O)[O-])c(N(Cc2ccccc2)CC2CC2)c([N+](=O)[O-])c1
- IC50 [1]: 2.1 µM

SMILES: CCCN(CCC)c1c([N+](=O)[O-])cc(S(=O)(=O)Nc2ccc(O)cc2)cc1[N+](=O)[O-]
- IC50 [1]: 2.6 µM

SMILES: CCCN(CCC)c1c([N+](=O)[O-])cc(S(=O)(=O)Nc2ccccc2)cc1[N+](=O)[O-]
- IC50 [1]: 6.7 µM

SMILES: CCCN(CCC)c1c(C#N)cc(S(N)(=O)=O)cc1C#N
- IC50 [1]: 4.8 µM

SMILES: NS(=O)(=O)c1cc([N+](=O)[O-])c(N(CC2CCCCC2)CC2CCCCC2)c([N+](=O)[O-])c1
- inhibition [2]: Active
- inhibition [3]: Active
- inhibition [4]: inactive

SMILES: CCCN(CCC)c1c([N+](=O)[O-])cc(S(=O)(=O)NCCO)cc1[N+](=O)[O-]
- IC50 [1]: 26 µM

SMILES: NS(=O)(=O)c1cc([N+](=O)[O-])c(N(CCCCl)Cc2ccccc2)c([N+](=O)[O-])c1
- IC50 [1]: 2.6 µM

SMILES: CCCN(CCC)c1c([N+](=O)[O-])cc(S(N)(=O)=O)cc1[N+](=O)[O-] [ORYZALIN]
- IC50 [1]: 0.25 µM

SMILES: Cc1ccc(CN(Cc2ccc(C)cc2)c2c([N+](=O)[O-])cc(S(N)(=O)=O)cc2[N+](=O)[O-])cc1
- inhibition [2]: Active
- inhibition [3]: Active
- Activity [5]: Toxic
- inhibition [4]: inactive

SMILES: CCCCN(CCCC)c1c([N+](=O)[O-])cc(C(F)(F)F)c(N)c1[N+](=O)[O-]
- IC50 [1]: 0.51 µM

SMILES: CCCN(CCC)c1c([N+](=O)[O-])cc(C(F)(F)F)cc1[N+](=O)[O-] [TRIFLURALIN]
- IC50 [1]: 0.65 µM

SMILES: NS(=O)(=O)c1cc([N+](=O)[O-])c(N(CCCl)Cc2ccccc2)c([N+](=O)[O-])c1
- IC50 [1]: 0.85 µM

SMILES: CC(C)CN(CC(C)C)c1c([N+](=O)[O-])cc(S(N)(=O)=O)cc1[N+](=O)[O-]
- IC50 [1]: 0.35 µM

SMILES: CCCCN(CCCC)c1c([N+](=O)[O-])cc(S(N)(=O)=O)cc1[N+](=O)[O-]
- IC50 [1]: 1.1 µM

SMILES: CCCN(CCC)c1c([N+](=O)[O-])cc([N+](=O)[O-])cc1C(F)(F)F
- IC50 [1]: 7.8 µM

SMILES: CCCN(CCC)c1c([N+](=O)[O-])cc(C(F)(F)F)c(N)c1[N+](=O)[O-]
- inhibition [6]: Active
- inhibition [7]: Active
- IC50 [1]: 0.036 µM
- Activity [8]: Non-toxic
- Activity [9]: Non-toxic

SMILES: NS(=O)(=O)c1cc([N+](=O)[O-])c(N(CCc2ccccc2)CCc2ccccc2)c([N+](=O)[O-])c1
- Activity [10]: Toxic
- inhibition [2]: Active
- inhibition [3]: Active
- Activity [5]: Toxic
- inhibition [4]: inactive

SMILES: CCCN(CCC)c1c([N+](=O)[O-])cc(S(=O)(=O)N(C)C)cc1[N+](=O)[O-]
- IC50 [1]: 3.4 µM

SMILES: NS(=O)(=O)c1cc([N+](=O)[O-])c(N(Cc2ccccc2)Cc2ccccc2)c([N+](=O)[O-])c1
- inhibition [2]: Active
- inhibition [3]: Active
- inhibition [4]: inactive
